The text below walks through data of PubChem BioAssay.

Assay [1] in a line: inhibitors of TNFa-induced NFkB p65 translocation, primary screen, imaging, HUVEC, MLSMR starter and 10KST1 sets (AID 438;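 active = inhibition above 20% together with a positive visual image hit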;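 note: compound added about 3h40 before a 20 min TNFalpha stimulation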;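 for inhibition: signal is the nuclear over cytoplasmic p65 intensity ratio per well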). The note with it: HUVEC TNFa-induced p65 nuclear translocation; cell count: measured here: nuclei count (cytotoxicity indicator), at 2.08 µM; inhibition: at 2 µM, stronger effect = higher value, 0% TNFa-plus-vehicle, 100% no-TNFa wells.
Assay [2] in a line: reduction of polyQ htt aggregates in cells – imaging, exon1htt(103Q)mCFP cells, high-content imaging, primary screen (AID 483;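 active = visual image review flags a hit and inhibition of aggregation exceeds 20%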;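 note: compound exposure lasted 3 days before fixation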;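 for nuclei count: percent of the per-plate median nuclei count of sample wells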). The note with it: exon1htt(103Q)mCFP cell line, aggregate imaging, at 2 µM; inhibition of aggregation: stronger effect = higher value; nuclei count: measured here: cell count, toxicity.
Assay [3] is described as follows: endothelial E-selectin expression blockers – imaging, HUVEC, immunofluorescence, MLSMR starter and 10KST1 sets, primary screen (AID 487;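 active = visually confirmed hit in the image check and inhibition above 20%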;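 for inhibition: signal is fraction of cell area covered by stained E-selectin grains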;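 for nuclei count: 100% = median nuclei count of all wells on the same plate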). The note with it: HUVEC TNFalpha-induced E-selectin immunofluorescence imaging, at 2 µM; inhibition: stronger effect = higher value; nuclei count: measured here: cell number, toxicity.
Assay [4] has as its target Voltage-gated potassium channel subunit beta-2 (Rattus norvegicus) (UniProt P62483). The assay is described as follows: inhibitors of rat Kvbeta2 reductase activity – biochemical, NADPH fluorescence, primary screen (AID 622;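 active = fluorescence slope higher than the sample average by over 3 SD, cut at about -0.22 in these data, passing the limit was not always enough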;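 note: slope of raw intensity against log time taken from 70 to 1610 s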). The note with it: recombinant KvBeta, 4-cyanobenzaldehyde reduction, at 10 µM, stronger effect = higher value.
Assay [5] shares this target. The assay is described as follows: enhancers of rat Kvbeta2 NADPH turnover – biochemical, NADPH fluorescence, primary screen (AID 623;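 active = NADPH fluorescence slope more negative than the mean of all samples by about 3 SD, 99.7% confidence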;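 note: fluorescence intensity change per second fitted from 20 to 320 s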). The note with it: Recombinant KvBeta, NADPH fluorescence decrease slope, 10 min; at 10 µM; stronger effect = lower value.
In assay [6] the target is Alpha-2C adrenergic receptor (Homo sapiens) (UniProt P18825). The assay is described as follows: compounds altering alpha2C-coupled GIRK flux – cell-based, HEK293 alpha2C/GIRK1/2, thallium flux, primary screen (AID 624;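 active = fluorescence slope after compound addition differing from the mean of all screened samples at 99.7% confidence, in either direction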;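 note: slope of fluorescence ratio to pre-addition baseline per second over 15 to 24 s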). Particulars: thallium flux BTC fluorescence, at 10 µM, actives lie on both sides.
Alpha-2C adrenergic receptor (Homo sapiens), sequence (P18825 whole entry, looked up): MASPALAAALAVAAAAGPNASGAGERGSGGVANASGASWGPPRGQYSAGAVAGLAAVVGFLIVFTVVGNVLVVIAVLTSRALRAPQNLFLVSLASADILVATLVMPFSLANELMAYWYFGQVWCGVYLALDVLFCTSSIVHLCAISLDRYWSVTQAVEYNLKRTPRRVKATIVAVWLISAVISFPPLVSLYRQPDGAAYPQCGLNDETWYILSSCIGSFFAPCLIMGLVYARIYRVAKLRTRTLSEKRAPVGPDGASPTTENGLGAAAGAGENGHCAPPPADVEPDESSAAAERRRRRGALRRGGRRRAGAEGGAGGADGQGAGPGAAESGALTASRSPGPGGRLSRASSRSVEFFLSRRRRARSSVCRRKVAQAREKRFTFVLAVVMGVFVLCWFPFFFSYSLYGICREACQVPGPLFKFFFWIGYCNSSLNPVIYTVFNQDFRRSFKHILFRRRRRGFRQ
Assay [7] is described as follows: inhibitors of larval lipid processing in zebrafish, primary screen, whole organism, PED6 fluorescence, gall bladder and intestine (AID 686;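 active = a full or partial loss of lipid-probe fluorescence in the fish gall bladder, intestine or both, judged by eye; inactive = no fluorescence loss, or compound toxic to the fish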;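 note: larvae 5 to 7 days old with five fish per well; signal comes from phospholipase A2 cleavage of quenched PED6 carried via bile; overnight exposure to compound and PED6 before scoring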). Particulars: Zebrafish larvae PED6 lipid processing, fluorescence scoring; screened at 20 µM (by protocol). The procedure, abridged:
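System: live zebrafish larvae aged 5-7 days, whole organism; measure: graded gall bladder and intestinal fluorescence inhibition per well; incubation: overnight exposure; reagent: ingested quenched lipid PED6 at 100 nM; signal: By-eye fluorescence microscopy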

Assay [8] is described as follows: blockers of RIG-like receptor reporter activation – cell-based, Sendai virus stimulus, luciferase, 10K MLSCN set, TLR/RLR signaling modifier project, primary screen (AID 602276).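 Note: firefly luciferase from ISG56 promoter only with Renilla not read in this screen; 0% = Sendai virus plus DMSO and 100% = medium plus DMSO without virus.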 Particulars: HEK293 RL24 IRF3 luciferase reporter, at 10 µM, stronger effect = higher value. In general terms: Reporter assays use an easily measured gene product as a stand-in for the process of interest.

The nature of assay [9]: TLR3 IRF3 reporter activation blockers – cell-based, poly I:C stimulus, luciferase, 10K MLSCN set, primary screen (AID 602277;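 active = inhibition of the reporter signal at or above 50%; inactive = inhibition below 50%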). The note with it: HEK293-TLR3 RL24 IRF3 luciferase reporter, at 10 µM, stronger effect = higher value.

Each structure is given as a SMILES string. Calls of active or inactive are those of the source.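 Rule for the calls, unless noted: active = inhibition at or above 50% at 10 µM; inactive = inhibition below 50%.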

Voltage-gated potassium channel subunit beta-2 (Rattus norvegicus), sequence (P62483 whole entry, looked up): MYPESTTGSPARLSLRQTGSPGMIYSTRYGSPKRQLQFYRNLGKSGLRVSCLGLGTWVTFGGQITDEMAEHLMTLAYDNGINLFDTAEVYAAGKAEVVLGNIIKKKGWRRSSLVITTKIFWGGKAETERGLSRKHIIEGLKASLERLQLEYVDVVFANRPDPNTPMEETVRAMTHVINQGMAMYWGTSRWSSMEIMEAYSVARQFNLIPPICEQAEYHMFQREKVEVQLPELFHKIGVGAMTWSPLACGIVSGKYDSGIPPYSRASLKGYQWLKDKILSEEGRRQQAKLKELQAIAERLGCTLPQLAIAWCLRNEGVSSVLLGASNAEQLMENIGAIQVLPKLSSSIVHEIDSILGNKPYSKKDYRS

In the case of `Nc1cc(N)nc(SCc2ccccc2)n1`, the cell count in assay [1] is 371. In addition, the inhibition in [1] is 1.1% (inactive); in [3], -26.1% (inactive); in assay [8], -47.8% (inactive); in assay [9], -101% (inactive). The inhibition of aggregation in [2] is 6.6% (inactive). For the same compound, the nuclei count in [2] worked out at 103%; in assay [3] it was 108%. In assay [4], the fluorescence slope was -0.499 (inactive). Further, the NADPH fluorescence slope in assay [5] was 1.3e-05 (inactive). Moreover, in assay [6], the slope is 0.00402 (inactive). Besides, in assay [7], the compound was classed as inactive.

Consider `COc1cc(SC)ccc1C(=O)Nc1ccccc1C#N`, for which, in [1], the cell count amounted to 417. In addition, the inhibition in [1] is 3.9% (inactive); in assay [3], -147% (inactive); in assay [8], -42.4% (inactive); in [9] it was -61.5% (inactive). Further, the inhibition of aggregation in assay [2] was -95.3% (inactive). Besides, the nuclei count is 2.1% in assay [2] and 111% in [3]. Moreover, the fluorescence slope in [4] was -0.449 (inactive). The NADPH fluorescence slope in [5] is -1.3e-05 (inactive). Also, in assay [6], the slope is 0.00527 (inactive). Also, the outcome in [7] was inactive.

Take `COc1cccc(N2C(=O)N(c3ccccc3Cl)C3CS(=O)(=O)CC32)c1` (stereo not given): the cell count in assay [1] stood at 366. In addition, the inhibition in assay [1] was -0.4% (inactive); in assay [3], -47.6% (inactive); in assay [8], 15.6% (inactive); in assay [9] it was 20% (inactive). For the same compound, the inhibition of aggregation in [2] is -6% (inactive). The values for the nuclei count in assay [2] and in [3] were 118% and 122%, respectively. Besides, in assay [4], the fluorescence slope was -0.336 (inactive). For the same compound, the NADPH fluorescence slope in assay [5] is -1.8e-05 (inactive). Also, in assay [6], the slope is 0.00497 (inactive). Moreover, the compound was classed as inactive in assay [7].

Take `COC(=O)c1ccccc1NC(=O)CN1CCC(n2nnc3cc(F)ccc32)CC1`: the cell count in assay [1] was 488. Besides, the inhibition is 6% (inactive) in [1], 35% (inactive) in [3], 15.8% (inactive) in [8] and 25.9% (inactive) in assay [9]. Besides, the inhibition of aggregation in assay [2] was -5.5% (inactive). Besides, the nuclei count in assay [2] came to 103%; in assay [3], 91.3%. Also, the fluorescence slope in assay [4] is -0.453 (inactive). Also, in assay [5], the NADPH fluorescence slope was -4.1e-05 (inactive). Moreover, in assay [6], the slope is 0.00532 (inactive). Also, the outcome in [7] was inactive.

On to `Cc1sc2nc3n(c(=O)c2c1C)NC(=O)CC3`, for which the cell count in [1] is 744. Besides, the inhibition was -7.3% (inactive) in assay [1], 32.1% (inactive) in [3], 16.2% (inactive) in [8] and 12.8% (inactive) in assay [9]. Further, the inhibition of aggregation in assay [2] was -15% (inactive). Besides, the values for the nuclei count in assay [2] and in assay [3] were 66.7% and 85%, respectively. For the same compound, the fluorescence slope in [4] was -0.421 (inactive). The NADPH fluorescence slope in assay [5] was -2.9e-05 (inactive). For the same compound, in [6], the slope is 0.0069 (inactive). Besides, the compound was classed as inactive in assay [7].

For the compound `N#Cc1c(-c2ccc3c(c2)OCO3)csc1N`, the cell count in assay [1] was 584. In addition, the inhibition in assay [1] is -4.7% (inactive); in assay [3], -102% (inactive); in assay [8], -35.4% (inactive); in assay [9] it was -84.4% (inactive). Also, the inhibition of aggregation in assay [2] is 7.8% (inactive). In addition, the nuclei count was determined as 94% in assay [2] and 106% in assay [3]. The fluorescence slope in [4] was -0.451 (inactive). Moreover, the NADPH fluorescence slope in assay [5] is -4.4e-05 (inactive). Moreover, in [6], the slope is 0.00604 (inactive). Further, in [7], the call was inactive.

As for `Cc1cccc(OCC(=O)Nc2ccc(N3CCCC3)cc2)c1C`, the cell count in assay [1] came out at 553. Also, the inhibition in assay [1] is -2.5% (inactive); in [3], -53.5% (inactive); in assay [8], 7.46% (inactive); in assay [9], 6.78% (inactive). Moreover, the inhibition of aggregation in assay [2] is -18.4% (inactive). Further, the nuclei count in assay [2] is 93.1%; in [3], 83.5%. The fluorescence slope in [4] was -0.37 (inactive). Besides, the NADPH fluorescence slope in [5] is -6.9e-05 (inactive). In addition, the slope in [6] was 0.005 (inactive). Further, the result in assay [7] was inactive.

For `COc1ccc(CSCCN)cc1Cl`, the cell count in assay [1] was 431. The inhibition is -3.8% (inactive) in assay [1], 27.2% (inactive) in assay [3], -7.54% (inactive) in assay [8] and -8.95% (inactive) in [9]. Besides, in assay [2], the inhibition of aggregation was -22.4% (inactive). Moreover, the nuclei count in assay [2] worked out at 104%; in assay [3], 107%. Also, the fluorescence slope in [4] is -0.4 (inactive). In addition, the NADPH fluorescence slope in assay [5] is -9.7e-05 (inactive). Further, the slope in assay [6] is 0.00556 (inactive). Also, the call in [7] was inactive.

For `COc1ccc(C/C(O)=C(\C#N)c2nc3ccccc3s2)cc1`, the cell count in assay [1] is 783. For the same compound, the inhibition is -1.1% (inactive) in [1], -15.3% (inactive) in assay [3], 0.322% (inactive) in assay [8] and 6.03% (inactive) in assay [9]. The inhibition of aggregation in assay [2] is 2.2% (inactive). The nuclei count in assay [2] is 98.5%; in assay [3], 111%. In addition, in assay [4], the fluorescence slope is -0.378 (inactive). Besides, the NADPH fluorescence slope in assay [5] is -3.1e-05 (inactive). Also, the slope in [6] is 0.0036 (inactive). Further, in assay [7], the outcome is “inactive; toxic”.

As to `CC(=O)N1CN(C2CCCC2)Cc2c1sc1c2CCCC1`, in assay [1], the cell count was 793. Besides, the inhibition in assay [1] was -14% (inactive); in assay [3] it was 26.2% (inactive); in assay [8], 5.21% (inactive); in assay [9], 20% (inactive). Besides, the inhibition of aggregation in [2] is 11.7% (inactive). The nuclei count was found to be 99.2% in assay [2] and 90.6% in [3]. The fluorescence slope in assay [4] was -0.433 (inactive). In addition, in [5], the NADPH fluorescence slope is -1.9e-07 (inactive). The slope in assay [6] was 0.00682 (inactive). The compound was called inactive in assay [7].

What is called inhibition is the change of the read-out against control, counted positive when it falls.
